These results are taken from ChEMBL document CHEMBL5230165, “Synthesis of bis-furyl-pyrrolo[3,4-b]pyridin-5-ones via Ugi-Zhu reaction and in vitro activity assays against human SARS-CoV-2 and in silico studies on its main proteins” (RSC Med Chem, 2023).

The nature of series [1]: Cytotoxicity against African green monkey Vero E6 cells assessed as cell viability incubated for 48 hrs by crystal violet staining assay. The class given is toxicity, cell-based, Vero C1008. The following applies: African green monkey (Chlorocebus sabaeus).
Series [2] is described as follows: Cytotoxicity against African green monkey Vero E6 cells assessed as cell viability upto 10 uM incubated for 48 hrs by crystal violet staining assay relative to control. It is filed as toxicity, cell-based, Vero C1008. The following applies: chlorocebus sabaeus, read-out: Activity. The method, boiled down: (§1)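 Vero E6 cells were seeded at 25 000 per well 24 h ahead in DMEM with 8% FBS at 37 °C and 5% CO2. Compounds were tested at 0.001–100 μM for 48 h, with a 0.5% DMSO vehicle control. Cells were fixed in formaldehyde and stained with crystal violet, the dye was released with 10% acetic acid, and A590 was read. Viability is relative to untreated medium. IC50 came from polynomial regression.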

Series [3] concerns SARS-CoV-2. The series is described as follows: Antiviral activity against SARS-CoV-2 infected in African green monkey Vero E6 cells assessed as inhibition of viral infection at 10 uM pre-infected with cells for 1 hrs followed by compound addition and measured after 24 hrs by crystal violet staining based plaque reduction assay. The class given is functional. To be noted: for Activity: Severe acute respiratory syndrome coronavirus 2.

The test system of a further series is Vero C1008. In words: Cytotoxicity against African green monkey Vero E6 cells assessed as reduction in cell viability at 100 uM incubated for 48 hrs by crystal violet staining assay. The class given is toxicity, cell-based. The following applies: chlorocebus sabaeus, vero c1008, 48 h. Summed up:
as §1

The test system of series [4] is SARS-CoV-2. The series is described as follows: Antiviral activity against SARS-CoV-2 infected in African green monkey Vero E6 cells assessed as inhibition of viral infection at 10 uM incubated for 1 hrs followed by compound washout and measured after 24 hrs by crystal violet staining based plaque assay relative to control. The class given is functional. To be noted: Severe acute respiratory syndrome coronavirus 2, Vero C1008.

The source made the active and inactive calls. The rule behind the calls is not given here. Where only a bound is given, the exact number is not on record here.

Regarding `O=C1c2cc(N3CCOCC3)c(Cc3ccccc3)nc2C(c2ccoc2)N1Cc1ccco1` (stereo unspecified), the IC50 at 48 h in series [1] came to 85.1 µM. Further, the viability at 48 h, up to 10 µM in series [2] was at least 100%. Further, the inhibition at 10 µM in the series with SARS-CoV-2 [3] (Severe acute respiratory syndrome coronavirus 2, Vero C1008) amounted to 53%. Also, the Activity entry with Vero C1008 is listed as “Toxic”.

Take `O=C1c2cc(N3CCOCC3)c(Cc3ccccc3)nc2C(c2ccoc2)N1CC1CCCO1` (stereo unspecified): in the series with SARS-CoV-2 [4], the inhibition at 10 µM came to 9.4%. In addition, the IC50 at 48 h in series [1] came to 290 µM. Moreover, the viability at 48 h, up to 10 µM in series [2] was at least 100%. Also, in the series with SARS-CoV-2 [3], the result was inactive. Further, the Activity entry in the series on Vero C1008 is on record as “Toxic”.

For the molecule `O=C1c2cc(N3CCOCC3)c(Cc3ccccc3)nc2C(c2ccco2)N1CC1CCCO1` (stereo unspecified), in series [1], the IC50 at 48 h amounted to 76.9 µM. Further, the viability at 48 h, up to 10 µM in series [2] was at least 100%. For the same molecule, the Activity entry with Vero C1008 is “Toxic”.

`O=C1c2cc(N3CCOCC3)c(Cc3ccccc3)nc2C(c2ccco2)N1Cc1ccco1` (stereo unspecified): the inhibition at 10 µM with SARS-CoV-2 [4] is 19.4%. Further, the concentration for half-maximal inhibition (IC50) at 48 h in series [1] stood at 276 µM. In addition, the viability at 48 h, up to 10 µM in series [2] was at least 100%. In addition, in the series with SARS-CoV-2 [3], the outcome was inactive. Also, the Activity entry in the series on Vero C1008 is “Toxic”.

On to `O=C1c2cc(N3CCOCC3)c(Cc3ccccc3)nc2C(C2CCCO2)N1Cc1ccco1` (stereo unspecified), for which the inhibition at 10 µM in the series on SARS-CoV-2 [4] amounted to 31.9%. The IC50 at 48 h in series [1] was 612 µM. Besides, the viability at 48 h, up to 10 µM in series [2] was at least 100%. Further, the outcome in the series with SARS-CoV-2 [3] was Active.

Regarding `O=C1c2cc(N3CCOCC3)c(Cc3ccc(O)cc3)nc2C(c2ccco2)N1Cc1ccco1` (stereo unspecified), in the series with SARS-CoV-2 [4], the inhibition at 10 µM was 77%. Also, the IC50 at 48 h in series [1] is 153 µM. The viability at 48 h, up to 10 µM in series [2] was at least 100%. Besides, the outcome in the series on SARS-CoV-2 [3] was inactive. The Activity result with Vero C1008 is “Toxic”.
